{"data": "Measurements from different studies", "target": "Serine/threonine-protein kinase PAK 3 (PAK3, Homo sapiens, UniProt O75914)", "note": "Protocols differ between the studies behind these lines."}
{"SMILES": "COc1cnc(Nc2cccc(S(N)(=O)=O)c2)nc1N1CCN(c2ccccc2)C(=O)C1", "assay": "binding, competition with immobilised ligand", "setting": "1 µM", "remaining binding [%]": 75}
{"SMILES": "N[C@@H]1CCN(c2nccc(-c3cnn4ncccc34)n2)C1", "assay": "binding", "setting": "1 µM", "remaining binding [%]": 99}
{"SMILES": "COc1cnc(Nc2cccc(S(N)(=O)=O)c2)nc1N1CCN(c2ccccc2)CC1", "assay": "binding, competition with immobilised ligand", "setting": "1 µM", "remaining binding [%]": 100}
{"SMILES": "COc1ccc2c(c1)O[C@H](c1ccc(OC)c(OC)c1)C[C@@H]2NC(=O)C1(c2ccc3c(c2)OC(F)(F)O3)CC1", "assay": "cell-free assay, competition with immobilised ligand", "setting": "1 µM", "remaining binding [%]": 100}
{"SMILES": "CCN1CCN(Cc2ccc(C(=O)Nc3ccc(C)c(Oc4ccc5c(c4)CC(=O)N5)c3)cc2C(F)(F)F)CC1", "assay": "binding, competition with immobilised ligand", "setting": "1 µM", "remaining binding [%]": 98}
{"SMILES": "C[C@H](c1cccc(C#N)c1)n1cc(Cl)cc(C(N)=O)c1=N", "assay": "cell-free assay, competition with immobilised ligand", "setting": "1 µM", "remaining binding [%]": 88}
{"SMILES": "F[C@@H]1CCN(c2nccc(-c3cnn4ncccc34)n2)C1", "assay": "binding", "setting": "1 µM", "remaining binding [%]": 100}
{"SMILES": "CCC(=N\\O)/C(C)=C/c1ccc(F)cc1", "assay": "cell-free assay, competition with immobilised ligand", "setting": "1 µM", "remaining binding [%]": 89}
{"SMILES": "O=C(c1ccc(Nc2ncc(Cl)c(-c3ccc(Cl)s3)n2)cc1)N1CCC(N2CCCC2)CC1", "assay": "binding, competition with immobilised ligand", "setting": "1 µM", "remaining binding [%]": 38}
{"SMILES": "CN([C@@H]1CCc2c(CC(=O)O)c3ccccc3n2C1)S(=O)(=O)c1ccc(F)cc1", "assay": "cell-free assay, competition with immobilised ligand", "setting": "1 µM", "remaining binding [%]": 98}
{"SMILES": "Cc1cnn2ncc(-c3ccnc(N(C)C)n3)c2c1", "assay": "binding", "setting": "1 µM", "remaining binding [%]": 100}
{"SMILES": "O=C(NCC1CCOCC1)c1n[nH]cc1NC(=O)c1c(F)cccc1F", "assay": "binding, competition with immobilised ligand", "setting": "1 µM", "remaining binding [%]": 100}
{"SMILES": "Cc1cnc(Nc2ccc(C(=O)N3CCC(N4CCCC4)CC3)cc2)nc1-c1cc2ccccc2s1", "assay": "binding, competition with immobilised ligand", "setting": "1 µM", "remaining binding [%]": 23}
{"SMILES": "CSc1cccnc1N1CCN(Cc2nc3ccccc3[nH]2)CC1", "assay": "cell-free assay, competition with immobilised ligand", "setting": "1 µM", "remaining binding [%]": 87}
{"SMILES": "CN(CCCC(F)(F)F)c1nccc(-c2cnn3ncccc23)n1", "assay": "binding", "setting": "1 µM", "remaining binding [%]": 100}
{"SMILES": "FC(F)(F)Oc1cccc(-c2cnc3ccc(-c4ccncc4)nn23)c1", "assay": "cell-free assay, competition with immobilised ligand", "setting": "5 µM", "remaining binding [%]": 100}
{"SMILES": "C[C@@H](c1ccc(-n2cnc3c(N)ncnc32)cc1)N1CCc2nn(C)c(Cc3ccccc3)c2C1=O", "assay": "binding, competition with immobilised ligand", "setting": "0.1 µM", "remaining binding [%]": 71}
{"SMILES": "C[C@H]1CCN(c2nccc(-c3cnn4ncccc34)n2)C1", "assay": "binding", "setting": "1 µM", "remaining binding [%]": 94}
{"SMILES": "O=C(c1ccc(Nc2ncc(Cl)c(-c3cc4ccccc4s3)n2)cc1)N1CCC(N2CCCC2)CC1", "assay": "binding, competition with immobilised ligand", "setting": "1 µM", "remaining binding [%]": 8.4}
{"SMILES": "CC1CCCN1c1nccc(-c2cnn3ncccc23)n1 (stereo not drawn)", "assay": "binding", "setting": "1 µM", "remaining binding [%]": 100}
{"SMILES": "O=C1NC(c2ccccn2)Sc2ccccc21 (stereo not drawn)", "assay": "cell-free assay, competition with immobilised ligand", "setting": "1 µM", "remaining binding [%]": 83}
